Reference: PubChem BioAssay
The source made the active and inactive calls.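 How the source made its calls, unless noted: active means Her2 level under about 52% in both replicate screens, with viability over 70% of control (limit read from the data); inconclusive means Her2 under the limit in one screen only, or viability under 70%; inactive means Her2 level above the set limit.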 Peptide text beside a SMILES is read from it. * marks the point of attachment. Boc = CC(C)(C)OC(=O)*

What was measured:
[1] = reducers of endogenous Her2 protein level, primary screen, SKBR3 breast tumor cells, AlphaScreen, ATP viability (AID 461); conditions: 18-24 h, measured here: SKBR3 viability, ATP luminescence, at 10 µM;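 on Her2 level: lower value means less Her2 protein in the cells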;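 on viability: percent of carrier control wells set as 100% viability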
[2] = biological target: Receptor tyrosine-protein kinase erbB-2 (Homo sapiens) (UniProt P04626); assay: as above; conditions: 18-24 h, at 10 µM, stronger effect = lower value
Receptor tyrosine-protein kinase erbB-2 (Homo sapiens), sequence (P04626 whole entry, looked up): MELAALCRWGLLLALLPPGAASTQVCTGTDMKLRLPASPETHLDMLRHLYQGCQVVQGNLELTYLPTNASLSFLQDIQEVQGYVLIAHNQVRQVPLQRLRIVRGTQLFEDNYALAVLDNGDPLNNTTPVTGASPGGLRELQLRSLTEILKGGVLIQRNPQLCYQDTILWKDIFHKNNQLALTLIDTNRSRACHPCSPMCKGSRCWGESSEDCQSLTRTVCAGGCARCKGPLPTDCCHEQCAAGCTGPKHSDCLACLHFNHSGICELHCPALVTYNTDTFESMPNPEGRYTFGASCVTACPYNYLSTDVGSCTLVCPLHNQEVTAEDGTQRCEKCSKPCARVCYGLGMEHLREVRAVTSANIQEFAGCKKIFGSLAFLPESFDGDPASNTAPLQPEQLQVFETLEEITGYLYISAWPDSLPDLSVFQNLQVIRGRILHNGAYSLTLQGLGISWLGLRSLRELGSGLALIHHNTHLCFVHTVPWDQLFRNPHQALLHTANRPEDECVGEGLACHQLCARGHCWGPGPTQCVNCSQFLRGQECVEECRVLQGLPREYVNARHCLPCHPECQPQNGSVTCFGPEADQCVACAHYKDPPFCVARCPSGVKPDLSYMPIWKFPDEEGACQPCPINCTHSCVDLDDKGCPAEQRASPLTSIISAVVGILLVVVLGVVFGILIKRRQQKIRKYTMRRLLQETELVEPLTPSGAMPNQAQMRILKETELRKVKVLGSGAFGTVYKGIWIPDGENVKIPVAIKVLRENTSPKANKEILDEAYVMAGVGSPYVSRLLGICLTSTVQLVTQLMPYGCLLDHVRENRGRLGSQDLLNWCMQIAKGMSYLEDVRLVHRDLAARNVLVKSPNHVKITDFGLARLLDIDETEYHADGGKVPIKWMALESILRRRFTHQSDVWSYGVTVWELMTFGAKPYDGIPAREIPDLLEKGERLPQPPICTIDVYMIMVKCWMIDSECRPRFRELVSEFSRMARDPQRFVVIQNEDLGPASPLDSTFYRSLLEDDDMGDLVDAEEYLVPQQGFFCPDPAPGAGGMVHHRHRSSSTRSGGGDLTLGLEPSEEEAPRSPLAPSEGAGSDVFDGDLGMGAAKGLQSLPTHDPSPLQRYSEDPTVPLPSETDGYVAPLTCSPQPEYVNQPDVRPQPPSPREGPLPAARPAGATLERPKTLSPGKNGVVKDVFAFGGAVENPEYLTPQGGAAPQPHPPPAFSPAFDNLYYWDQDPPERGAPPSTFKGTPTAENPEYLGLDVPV

[3] = SK-BR-3 cell growth inhibitors, pilot screen, 24 h, human (AID 572;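 active means viability at or below 10% of carrier control in both of two separate runs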;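 further: compound exposure lasted between 18 and 24 h rather than exactly 24 h; 100% = carrier-treated control wells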); conditions: SK-BR-3 viability, CellTiter-Glo luminescence, at 10 µM, stronger effect = lower value
[4] = HUVEC growth inhibition – cell-based, human, primary screen (AID 575;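 active means viability at or below 30% in both replicate assays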;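 further: 100% = median of untreated cell wells with 0.1% DMSO on each plate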); conditions: HUVEC proliferation, CellTiter-Glo luminescence, 72 h; at 10 µM; stronger effect = lower value
Outline: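 Test system – primary HUVEC, no more than 12 passages · Dosing – one dose, 10 µM final, 0.1% DMSO · Times – 72 h treatment at 37 °C · Measured by – ATP-based CellTiter-Glo luminescent read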

[5] = growth inhibitors of H69AR lung tumor, primary screen, human, duplicate replicates (AID 580;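 active means viability at or under a set limit in both replicates, limit being median viability minus 3 SD, cut at about 48% in these data, passing the limit was not always enough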;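 further: 100% = mean luminescence of untreated wells and 0% = no signal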); conditions: H69AR lung tumor cells viability, ATP luminescence, 72 h; at 10 µM; stronger effect = lower value
[6] = reversal of MRP1-mediated doxorubicin resistance, pilot screen, H69AR cells, doxorubicin co-treatment (AID 601;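 active means viability loss from added drug above about 55%, and viability with drug at most 40%, in both replicates, limit read from the data, passing the limit was not always enough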); conditions: CellTiter-Glo, 72 h, at 10 µM; for differential viability (reversal): stronger effect = higher value
[7] = 384-well plate pilot, post-Golgi transport modulator project, inhibition of yeast transport mutant growth (AID 636; in the data active means inhibition above about 31%); conditions: absorbance 615 nm, about 18 h, stronger effect = higher value
[8] = growth suppression of yeast trafficking mutant, preliminary HTS, modulators of trafficking downstream of Golgi apparatus project, 1536-format plate, OD 615 nm (AID 637; in the data active means inhibition above about 30%); conditions: yeast transport mutant growth, absorbance 615 nm, 18 h; stronger effect = higher value
[9] = H69AR cells + 2 uM doxorubicin, measured here: viability with 2 uM doxorubicin, stronger effect = lower value
[10] = H69AR cells, compound alone cytotoxicity

Compound | viability [1] | Her2 level [2] | viability [3] | viability [4] | viability [5] | differential viability (reversal) ([6]; H69AR cells + 2 uM doxorubicin) | viability [6, 9] | viability [6, 10] | inhibition [7] | inhibition [8]
COc1ccc(C2=NO[C@@H]3C(=O)N(c4ccc5c(c4)OCCO5)C(=O)[C@H]23)cc1OC | 85% | 112% (inactive) | 85% (inactive) | 81.7% (inactive) | 80.3% (inactive) | -6.85% (inactive) | 87.1% | 80.3% | 2.34% (inactive) | -5.08% (inactive)
CCn1c(=O)c(C(=O)Nc2cccnc2)c(O)c2ccccc21 | 103% | 84.5% (inactive) | 103% (inactive) | 113% (inactive) | 67.7% (inactive) | -24.2% (inactive) | 91.9% | 67.7% | -0.93% (inactive) | 100% (active)
CCOC(=O)Cn1c(CN2CCN(c3cccc(Cl)c3)CC2)nc2c1c(=O)[nH]c(=O)n2C | 92.5% | 87% (inactive) | 92.5% (inactive) | 69% (inactive) | 72.5% (inactive) | -6.24% (inactive) | 78.7% | 72.5% | 0% (inactive) | 1.17% (inactive)
Cc1ccc2c(CNCc3ccco3)cc(=O)oc2c1 | 117% | 94.5% (inactive) | 117% (inactive) | 84.1% (inactive) | 93.5% (inactive) | 11.5% (inactive) | 81.9% | 93.5% | -1.07% (inactive) | -4.03% (inactive)
O=C(CSc1nc2[nH]ncc2c(=O)n1-c1ccccc1Br)NCc1ccco1 | 100% | 80.5% (inactive) | 100% (inactive) | 95% (inactive) | 82.9% (inactive) | 5.05% (inactive) | 77.8% | 82.9% | -4.61% (inactive) | -1.77% (inactive)
CC(C)CC(NC(=O)OC(C)(C)C)C(=O)NC(C(=O)NC(C)C(N)=O)C(C)C (stereo not drawn) (Boc-Leu-Val-Ala-NH2; configuration not given here) | 102% | 107% (inactive) | 102% (inactive) | 94.2% (inactive) | 112% (inactive) | 19.3% (inactive) | 93% | 112% | -4.27% (inactive) | -3.23% (inactive)
Clc1ccc2nc(N3CCCCC3)[nH]c2c1 | 90.5% | 78.5% (inactive) | 90.5% (inactive) | 105% (inactive) | 91.9% (inactive) | 11.6% (inactive) | 80.3% | 91.9% | -7.84% (inactive) | 2.79% (inactive)
CC(=O)c1c(C)oc2ccc(NS(=O)(=O)c3ccc(O)c(C(=O)O)c3)cc12 | 92% | 78.5% (inactive) | 92% (inactive) | 105% (inactive) | 94% (inactive) | 3.09% (inactive) | 90.9% | 94% | -6.22% (inactive) | 0.79% (inactive)
COc1ccccc1Nc1ccc(C(=O)NC2CCCCC2)cn1 | 100% | 96% (inactive) | 100% (inactive) | 106% (inactive) | 93.2% (inactive) | 12% (inactive) | 81.2% | 93.2% | -3.92% (inactive) | -3.11% (inactive)
CCOC(=O)N1CCC(N2CC34C=CC(O3)C(C(=O)O)C4C2=O)CC1 (stereo not given) | 102% | 99.5% (inactive) | 102% (inactive) | 92.4% (inactive) | 100% (inactive) | 18.3% (inactive) | 81.8% | 100% | -3.73% (inactive) | -4.26% (inactive)
Cc1nn(-c2ccccc2)c2sc(C(=O)N3CCOCC3)cc12 | 88.5% | 84.5% (inactive) | 88.5% (inactive) | 71.9% (inactive) | 87.3% (inactive) | -2.3% (inactive) | 89.6% | 87.3% | -6% (inactive) | -0.48% (inactive)
COc1cc(OC)cc(OCC(O)Cn2cnc(-c3ccccc3)c2)c1 (stereo not given) | 90% | 84% (inactive) | 90% (inactive) | 88% (inactive) | 83.8% (inactive) | -11.4% (inactive) | 95.2% | 83.8% | 3.64% (inactive) | -2.13% (inactive)
CCNc1nc(N2CCCCC2)nc(-n2nnc(C(=O)OCC)c2C)n1 | 162% | 94% (inactive) | 162% (inactive) | 116% (inactive) | 95.7% (inactive) | 1.31% (inactive) | 94.3% | 95.7% | -6.45% (inactive) | 4.75% (inactive)
COc1cccc(NC(=O)N[C@@H](Cc2ccccc2)C(=O)O)c1 | 94% | 91.5% (inactive) | 94% (inactive) | 93.8% (inactive) | 114% (inactive) | 19.6% (inactive) | 94.5% | 114% | -4.46% (inactive) | 2.06% (inactive)
CCOC(=O)c1c(NC(=O)OC)sc(C(=O)N(C)C)c1C | 109% | 94.5% (inactive) | 109% (inactive) | 112% (inactive) | 108% (inactive) | 20% (inactive) | 87.9% | 108% | -6.89% (inactive) | -4% (inactive)
COc1ccc(CCNC(=O)c2ccncc2)cc1OC | 107% | 110% (inactive) | 107% (inactive) | 96.3% (inactive) | 97.5% (inactive) | 12.2% (inactive) | 85.3% | 97.5% | -6.27% (inactive) | -3.71% (inactive)
O=S(=O)(Nc1cccnc1)c1cc(Cl)ccc1Cl | 77.5% | 96% (inactive) | 77.5% (inactive) | 92.2% (inactive) | 82.8% (inactive) | -4.94% (inactive) | 87.7% | 82.8% | -1.03% (inactive) | -3% (inactive)
O=C(NC1CCCC1)c1c[nH]c2ccc(F)cc2c1=O | 97.5% | 90.5% (inactive) | 97.5% (inactive) | 92.6% (inactive) | 92% (inactive) | 9.81% (inactive) | 82.1% | 92% | -5.41% (inactive) | -3.67% (inactive)
CCCCNC(=O)c1nc2ncc(Br)cn2n1 | 108% | 75% (inactive) | 108% (inactive) | 100% (inactive) | 85.4% (inactive) | -5.97% (inactive) | 91.4% | 85.4% | -3.51% (inactive) | -2.3% (inactive)
Clc1cc2c(c(Cn3cnc4ccccc43)c1)OCOC2 | 109% | 106% (inactive) | 109% (inactive) | 87.8% (inactive) | 98% (inactive) | 6.4% (inactive) | 91.6% | 98% | -3.33% (inactive) | -5.57% (inactive)
Fc1ccc(NCc2nnc(SCc3nnc(-c4ccccc4)o3)n2CC2CCCO2)cc1 (stereo not given) | 96.5% | 109% (inactive) | 96.5% (inactive) | 97.8% (inactive) | 78.9% (inactive) | -18.4% (inactive) | 97.3% | 78.9% | -0.54% (inactive) | 15.4% (inactive)
O=C(CSc1nnnn1C1CCCC1)Nc1cccc(NC(=O)c2ccco2)c1 | 91.5% | 98.5% (inactive) | 91.5% (inactive) | 96.7% (inactive) | 110% (inactive) | 13.4% (inactive) | 97% | 110% | -0.39% (inactive) | -2.17% (inactive)
COCCNC(=O)CN(C)S(=O)(=O)c1ccc2c(c1)OCCO2 | 107% | 102% (inactive) | 107% (inactive) | 104% (inactive) | 100% (inactive) | 12% (inactive) | 88.2% | 100% | -4.8% (inactive) | -2.26% (inactive)
O=C(Nc1ccccc1)c1ccc(NCC2CCCO2)c(S(=O)(=O)N2CCOCC2)c1 (stereo not given) | 87% | 95% (inactive) | 87% (inactive) | 102% (inactive) | 90% (inactive) | 4.29% (inactive) | 85.7% | 90% | -3.16% (inactive) | -5.87% (inactive)
COc1ccc(CCNC(=O)CSc2nncn2N)cc1OC | 93.5% | 80.5% (inactive) | 93.5% (inactive) | 109% (inactive) | 96.4% (inactive) | 8% (inactive) | 88.4% | 96.4% | -2.11% (inactive) | -3.5% (inactive)
CC(C)(C)NC(=O)C(c1ccco1)N(C(=O)Cn1nnc(-c2ccc(F)cc2)n1)c1ccccc1F (stereo not given) | 99% | 84% (inactive) | 99% (inactive) | 96% (inactive) | 99.3% (inactive) | -11% (inactive) | 110% | 99.3% | -5.54% (inactive) | 21.8% (inactive)
CCn1nc(NC(=O)c2cccnc2)c2cc3ccccc3nc21 | 90% | 70.5% (inactive) | 90% (inactive) | 84.4% (inactive) | 89.8% (inactive) | 15.2% (inactive) | 74.6% | 89.8% | -8.38% (inactive) | -3.17% (inactive)
COc1ccc2c(c1)C(C)=CC(C)(C)N2C(=O)CSc1nnc(-c2ccc(C)cc2)o1 | 98.5% | 99% (inactive) | 98.5% (inactive) | 53.2% (inactive) | 93.9% (inactive) | 2.13% (inactive) | 91.8% | 93.9% | 31% (active) | -1% (inactive)
